Screening results as filed in PubChem.
Sampled rows, rich in hits. Any-hit rate of the full collection: about 4.3%.
NF-kB expr up = activators of NF-kB expression in neurons, primary screen, cell-based, HTS. human neuronal cells, NF-kB reporter expression; hits give high values. fold change at 12.5 µM. actives 1.6% (n = 190,000); in the data active = fold change above about 3.3
STAT1 act = STAT1 signaling activators, primary screen, cell-based, HTS, luciferase reporter. actives 2.6% (n = 200,000). NIH 3T3 STAT1-luciferase reporter, IFN-gamma, luminescence; 100% = IFN-gamma alone, no compound. activation (% of control), % at 5.5 µM;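 active = activation above the screen-wide mean activation plus 3 SD, cut at about 130% in these data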
APP 5'UTR act = activators of APP 5'UTR luciferase reporter, primary screen, SH-SY5Y cells | actives 1% (n = 190,000) | AID 1276, 2008 | activation, % at 2 µM | SH-SY5Y APP 5'UTR luciferase reporter, luminescence; zero percent = DMSO vehicle wells;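 active = activation above a set limit, based on mean plus 3 SD of controls, cut at about 140% in these data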
FLuc inhib CS = firefly luciferase enzyme inhibitors, primary screen, artefact control for luciferase-based inhibitor screens, biochemical, luminescence, ATPLite; 10 min; actives 1.5% (n = 200,000); inhibition, % at 10 µM; AID 1006, 2008; Luciferin 4-monooxygenase (Photinus pyralis), P08659;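 active = inhibition above about 50% when tested at 10 µM, limit read from the data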
Target sequence (P08659 whole entry, looked up): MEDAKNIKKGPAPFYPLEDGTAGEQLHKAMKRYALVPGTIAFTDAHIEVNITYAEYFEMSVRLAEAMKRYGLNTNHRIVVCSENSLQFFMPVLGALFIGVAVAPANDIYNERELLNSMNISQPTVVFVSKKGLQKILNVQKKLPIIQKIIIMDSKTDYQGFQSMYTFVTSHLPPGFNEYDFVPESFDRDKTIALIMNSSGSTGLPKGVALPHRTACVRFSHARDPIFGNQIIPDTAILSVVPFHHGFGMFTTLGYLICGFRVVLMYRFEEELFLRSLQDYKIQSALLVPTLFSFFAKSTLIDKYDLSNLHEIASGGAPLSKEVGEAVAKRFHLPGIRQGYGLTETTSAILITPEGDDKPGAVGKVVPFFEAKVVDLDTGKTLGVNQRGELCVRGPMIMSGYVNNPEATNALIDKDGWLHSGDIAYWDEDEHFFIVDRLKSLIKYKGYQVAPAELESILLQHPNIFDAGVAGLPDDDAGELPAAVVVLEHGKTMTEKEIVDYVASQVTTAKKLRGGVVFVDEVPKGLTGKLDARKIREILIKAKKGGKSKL
FLuc stim CS = FLuc activators, initial screening, artefact control for FLuc-dependent activation tests, biochemical, ATPlite luminescence; AID 1027, 2008; Luciferin 4-monooxygenase (Photinus pyralis), P08659; 200,000 tested, under 10 active; activation factor at 10 µM; ATPlite luciferase biochemical, 10 min; 0 = ATP-free wells, 1 = DMSO control;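 active = luciferase activation factor, scaled between plate controls, of at least 2 with compound at 10 µM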
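Assay system: Luciferase/luciferin detection reagent, cell-free biochemical luciferase assay / Read-out: luciferase activation / Benchmarks: No-ATP low control, compound-free enzyme-plus-ATP high control / Medium: PBS buffer for ATP / Detection: luminescence measurement of luciferase light output / Schedule: 10 min at ambient temperature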
Large screens that a line does not name were inactive.

CN=c1scc(C)n1/N=C/c1ccc(O)cc1O	NF-kB expr up 3.8, APP 5'UTR act 155.7, FLuc inhib CS 80.7
CCCc1cc2c(=O)c(-c3ccccn3)coc2cc1OC	NF-kB expr up 3.9, STAT1 act 136
O=C(Nc1ccc([N+](=O)[O-])cc1)Nc1ccc2c(c1)OCCO2	NF-kB expr up 4.5, STAT1 act 134
Cc1cc([N+](=O)[O-])c2c(c1C)C1C=CCC1C(c1ccccn1)N2 (stereo not drawn)	none
CNS(=O)(=O)c1cccc(C(=O)OCC(=O)Nc2ccc(-c3nc4ccc(C)cc4s3)cc2)c1	APP 5'UTR act 167.1
CN(C)c1ccc(/C=C2/SC(=O)N(CCN=C3NS(=O)(=O)c4ccccc43)C2=O)cc1	STAT1 act 133.2
Cn1c(C(=O)NCC2CCCO2)cc2oc3ccccc3c21 (stereo not drawn)	STAT1 act 144
Cc1cccc(NC(=S)c2nc3ccccc3s2)c1	NF-kB expr up 3.9, STAT1 act 143, APP 5'UTR act 205
CCOC(=O)c1c(C)c(C(=O)Nc2ccc3c(c2)OCO3)c(C)n1C	none
O=C(Nc1ccccc1N1CCOCC1)c1cc2c(s1)CCCCC2	FLuc inhib CS 65
Cc1ccc(SCC(=O)Nc2ccc(-c3nc4ccccc4[nH]3)cc2)cc1	STAT1 act 132.2
Cc1cc(C)cc(OCC(=O)Nc2ccc3c(c2)OCO3)c1	none
COc1ccc(S(=O)(=O)NNC(=O)c2cc3cc4ccccc4nc3s2)cc1	none
COC(=O)c1ccccc1NC(=O)Nc1cc(C)ccn1	none
CCOC(=O)N1CCN(C(=O)CSc2ccc(-c3ccc(OC)cc3)nn2)CC1	FLuc inhib CS 58
CCc1ccc(-c2ccc(SCC(=O)Nc3nnc(C)s3)nn2)cc1	FLuc inhib CS 85
Fc1ccc(-c2nnc(-c3ccc(Cl)cc3)o2)cc1	NF-kB expr up 4.2, STAT1 act 135
CCOC(=O)c1csc(NC(=O)c2cc(=O)c3ccccc3o2)n1	none
COc1ccc2cc(C(=O)NCc3ccco3)c(=Nc3ccc(C(=O)O)cc3)oc2c1	none
Cc1c(C(=O)NC2=NCCS2)oc2ccccc12	NF-kB expr up 7.6, STAT1 act 137, FLuc inhib CS 51
COc1ccc(C/C(N)=N/OC(=O)c2cccs2)cc1	none
O=c1c2ccccc2nc(N/N=C/c2c(O)ccc3ccccc23)n1O	FLuc inhib CS 88
O=C(Nc1nc2c(cc3c4c(cccc42)CC3)s1)c1ccccc1Cl	none
CC1CCc2c(nc3ncnn3c2NCCc2ccccc2F)C1 (stereo not drawn)	none
COc1cc(NS(=O)(=O)c2ccc3c(c2)n(C)c(=O)n3C)cc(OC)c1	none
COc1cc(N/N=C/c2ccc(N(C)C)cc2)ncn1	NF-kB expr up 4.1, APP 5'UTR act 135, FLuc inhib CS 86
COc1cccc(-c2cc(C(=O)Nc3cccc(O)c3)no2)c1	NF-kB expr up 6.7, FLuc inhib CS 83
Cc1cc(C)cc(NC(=S)Nc2ccccn2)c1	none
O=C(Nc1nccs1)c1ccc(-c2ccc(F)cc2)o1	STAT1 act 128.6, APP 5'UTR act 156.7, FLuc inhib CS 78.1
Cc1ccc(/C=N/n2cc(-c3ccccc3)[nH]c2=S)s1	STAT1 act 129.3
CSc1n[nH]c(NCc2ccc(C)cc2)n1	FLuc inhib CS 60
CC(C(=O)Nc1cccnc1)C1Sc2ccccc2NC1=O (stereo not drawn)	none
CCO[C@@H]1OC(C(=O)NCc2ccccc2)=C[C@H](c2ccc(Br)cc2)[C@H]1CCCO	none
C=CCOc1ccccc1CNc1cccc(F)c1	none
N/C(=N\OC(=O)COc1ccc(Cl)cc1Cl)c1cccnc1	none
Cc1cccc(NC(=S)N/N=C/c2c[nH]c3ccccc23)c1	STAT1 act 131.7
C=CCN1N=C(/C=C/c2ccc(C)cc2)CCC1=O	STAT1 act 136.9
COc1ccc(O)c(/C=N/n2c(-c3ccco3)csc2=Nc2cccnc2)c1	none
COC(=O)Cn1c(=NC(=O)c2cccc(OC)c2)sc2cc(OC)ccc21	none
COc1ccc(-c2ccc(-c3noc(-c4ccccc4C)n3)c(OC)n2)cc1	none
Cc1ccc(C(=O)c2c[nH]c(C(=O)NCc3cccnc3)c2)cc1	none
N/C(=N\OC(=O)Cc1ccc(Cl)cc1)c1ccncc1	none
CCNc1nc(-c2ccc(Cl)cc2)cs1	NF-kB expr up 3.8, STAT1 act 149, APP 5'UTR act 148
Cc1ccc(CNc2nc3ccccc3s2)s1	NF-kB expr up 4.21, APP 5'UTR act 182.3, FLuc inhib CS 89.9
CCCc1cc2c(=O)c(-c3ccccn3)c(C)oc2cc1O	none
O=c1[nH]nc(Sc2ncnc3sccc23)n1CCc1ccccc1	none
CCC1CCc2c(sc(NC(=O)c3ccco3)c2C(N)=O)C1 (stereo not drawn)	STAT1 act 130.6
Cc1c(-n2c(-c3ccccc3)nc3ccccc3c2=O)c(=O)n(-c2ccccc2)n1C	none
COc1cccc(NC(=O)NCCC2=CCCCC2)c1	none
CCOc1ccccc1-n1nnnc1SC(C)C(=O)OC (stereo not drawn)	none
CC(OC(=O)CCc1nc2ccccc2c(=O)[nH]1)C(=O)c1ccc(C(C)(C)C)cc1 (stereo not drawn)	NF-kB expr up 5.75
O=C(NCCN1CCOCC1)c1cc2cc(Cl)cc(Cl)c2oc1=O	none (no result: NF-kB expr up, FLuc inhib CS, FLuc stim CS)
Cn1cccc1C(=O)C(=O)Nc1cccc(Cl)c1Cl	NF-kB expr up 3.64, STAT1 act 147.0
O=C(O)CCCN=Cc1c(O)c2ccccc2oc1=O	none
CN(C)c1nc(N)nc(CSc2nnnn2-c2ccccc2)n1	none
Cc1ccc(-c2nc3ccc([N+](=O)[O-])cc3[nH]2)cc1	NF-kB expr up 5.94, APP 5'UTR act 152.1, FLuc inhib CS 60.8
COc1ccc(NC(=O)Nc2ccc3c(c2)N(C)C(=O)CS3)cc1OC	none
Cc1cccc(C(C)C)c1NC(=O)c1ccc(CN(c2ccccc2)S(=O)(=O)c2ccccc2)cc1	none
O=c1/c(=C/c2ccc(O)cc2)sc2n1CCCN=2	STAT1 act 139
CCn1c(SCC(=O)O)nnc1-c1cccnc1	none
CC(C)N=C1NN=C(c2ccc(F)cc2)CS1	NF-kB expr up 3.5, APP 5'UTR act 136, FLuc inhib CS 58
Cc1nn(CC(=O)NCCCc2ccccc2)c(C)c1[N+](=O)[O-]	none
Cc1ccc(C#N)c(SCc2nnc(-c3ccc(Cl)cc3)o2)n1	FLuc inhib CS 60
COCC(C)NC(=O)c1cc(-c2cccc(OC)c2)on1 (stereo not drawn)	STAT1 act 134
Clc1cccc(Cl)c1CSc1cc2c(nn1)-c1ccccc1CC2	none
O=C(Oc1ccccc1/C=C\C(=O)c1cc2ccccc2o1)c1cccc(F)c1	NF-kB expr up 4
O=c1c2ccccc2nc(/C=C/c2ccccc2)n1CCc1ccccc1	none
CCOc1ccc(NC(=O)C(c2ccccn2)N(C(=O)CCl)c2ccc(F)cc2)cc1 (stereo not drawn)	none
CC(C)(C)c1ccccc1NC(=S)NC1CCCCC1	none
CN1C(=O)C(CC(=O)NC2CCCCC2)SC1=Nc1ccccc1 (stereo not drawn)	none
Cc1ccc(Cl)c(OCC(=O)OCC(=O)NC2CCCc3ccccc32)c1 (stereo not drawn)	none
